Laboratory results from ChEMBL document CHEMBL3860087, “New Broad-Spectrum Antibacterial Amphiphilic Aminoglycosides Active against Resistant Bacteria: From Neamine Derivatives to Smaller Neosamine Analogues” (J Med Chem, 2016).
Values after ≈ are worked out from the molar mass of the structure shown.

Legend:
Staphylococcus aureus [1] = assay: Antibacterial activity against Staphylococcus aureus ATCC 25923 by microdilution method; format: functional
How it was run: (§1)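 Broth microdilution per CLSI in cation-adjusted Mueller–Hinton broth. Strains were grown overnight at 37 °C on trypticase soy agar, and a fresh culture was used. Starting inoculum was 10^6 cells.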

Staphylococcus aureus [2] = assay: Antibacterial activity against NorA expressing Staphylococcus aureus 1 by microdilution method
Staphylococcus aureus [3] = assay: Antibacterial activity against healthcare-acquired methicillin-resistant Staphylococcus aureus ATCC 33592 by microdilution method; format: functional; how it was run: as §1
Pseudomonas aeruginosa [4] = assay: Antibacterial activity against Pseudomonas aeruginosa ATCC 27853 by microdilution method; format: functional
How it was run: (§2)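 Strains grown overnight at 37 °C on trypticase soy agar; MIC by broth microdilution from fresh culture in cation-adjusted Mueller–Hinton broth, starting inoculum 10^6 cells, following CLSI recommendations.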

Pseudomonas aeruginosa [5] = assay: Antibacterial activity against AAC6'-2A expressing Pseudomonas aeruginosa F03 by microdilution method; format: functional; how it was run: as §2
Pseudomonas aeruginosa [6] = assay: Antibacterial activity against MexXY expressing Pseudomonas aeruginosa PA22 by microdilution method; format: functional; how it was run: as §2
Pseudomonas aeruginosa [7] = assay: Antibacterial activity against triABC deficient Pseudomonas aeruginosa PA406 by microdilution method; format: functional; how it was run: as §2
Acinetobacter lwoffii [8] = assay: Antibacterial activity against Acinetobacter lwoffii ATCC 17925 by microdilution method; format: functional; how it was run: as §2
Acinetobacter lwoffii [9] = assay: Antibacterial activity against APH3'-VIA expressing Acinetobacter lwoffii AI.88-483 by microdilution method; format: functional; how it was run: as §2
Escherichia coli [10] = assay: Antibacterial activity against AAC6'-IB expressing Escherichia coli PAZ505H8101 by microdilution method; format: functional; how it was run: as §2
Escherichia coli [11] = assay: Antibacterial activity against ANT2''-IA expressing Escherichia coli L8058.1 by microdilution method; format: functional; how it was run: as §2
Klebsiella pneumoniae = assay: Antibacterial activity against Klebsiella pneumoniae ATCC 700603 by microdilution method; format: functional; how it was run: as §2
[12] = Cytotoxicity against mouse J774 cells assessed as cell viability at 10 uM after 24 hrs by MTT assay relative to control; format: toxicity, cell-based; settings: J774 cells, read-out: Activity
How it was run: (§3)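 Murine J774 macrophages exposed 24 h to 10 or 30 μM compound, then 1 h with 0.2 mg/mL MTT; reaction stopped with DMSO, OD read at 570 nm as metabolic-activity viability. Number of independent experiments given per value.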

[13] = Cytotoxicity against mouse J774 cells assessed as cell viability at 30 uM after 24 hrs by MTT assay relative to control; format: toxicity, cell-based; settings: J774 cells, read-out: Activity; how it was run: as §3
Escherichia coli [14] = assay: microbe, parasite or virus in culture; settings: ATCC 25922

Molecule | MIC (Staphylococcus aureus [1]) [µg/mL] | MIC (Staphylococcus aureus [2]) [µg/mL] | MIC (Staphylococcus aureus [3]) [µg/mL] | MIC (Pseudomonas aeruginosa [4]) [µg/mL] | MIC (Pseudomonas aeruginosa [5]) [µg/mL] | MIC (Pseudomonas aeruginosa [6]) [µg/mL] | MIC (Pseudomonas aeruginosa [7]) [µg/mL] | MIC (Acinetobacter lwoffii [8]) [µg/mL] | MIC (Acinetobacter lwoffii [9]) [µg/mL] | MIC (Escherichia coli [10]) [µg/mL] | MIC (Escherichia coli [11]) [µg/mL] | MIC (Klebsiella pneumoniae) [µg/mL] | viability at 24 h, 10 µM [12] [%] | viability at 24 h, 30 µM [13] [%] | MIC (Escherichia coli [14]) [µg/mL]
C=CCO[C@H]1O[C@H](CN)[C@@H](OCc2ccc3ccccc3c2)[C@H](OCc2ccc3ccccc3c2)[C@H]1N | 8 (≈ 16 µM) | 8 (≈ 16 µM) | 8 (≈ 16 µM) | > 128 | > 128 | > 128 | 32 (≈ 64.2 µM) | 8 (≈ 16 µM) | 64 (≈ 128 µM) | 64 (≈ 128 µM) | 128 (≈ 257 µM) | > 128 | 86.9 | 28.3 | 64 (≈ 128 µM)
NC[C@H]1O[C@H](O[C@H]2[C@H](O)[C@@H](O)[C@H](N)C[C@@H]2N)[C@H](N)[C@@H](O)[C@@H]1O [NEAMINE] | 16 to 32 (≈ 49.6 to 99.3 µM) | 8 (≈ 24.8 µM) | > 128 | > 128 | > 128 | > 128 | 64 (≈ 199 µM) | 0.5 (≈ 1.55 µM) | > 128 | > 128 | 32 (≈ 99.3 µM) | 32 (≈ 99.3 µM) | 94.8 | 84.4 | 32 (≈ 99.3 µM)
CCCCCCCCCO[C@@H]1[C@@H](N)[C@@H](OC[C@H](O)CN=[N+]=[N-])O[C@H](CN)[C@H]1OCCCCCCCCC | 2 (≈ 3.78 µM) | 2 (≈ 3.78 µM) | 2 (≈ 3.78 µM) | > 128 | > 128 | 128 (≈ 242 µM) | > 128 | 4 (≈ 7.55 µM) | > 128 | > 128 | > 128 | > 128 | 62.2 | 5.9 | 32 (≈ 60.4 µM)
NC[C@@H]1O[C@H](O[C@H]2[C@@H](O)[C@H](O[C@@H]3[C@@H](O)[C@H](N)C[C@H](N)[C@H]3O[C@H]3O[C@H](CN)[C@@H](O)[C@H](O)[C@H]3N)O[C@@H]2CO)[C@H](N)[C@@H](O)[C@@H]1O [FRAMYCETIN] | 1 to 2 (≈ 1.63 to 3.25 µM) | 0.5 (≈ 0.813 µM) | > 128 | 64 (≈ 104 µM) | 128 (≈ 208 µM) | 32 to 64 (≈ 52.1 to 104 µM) | 2 (≈ 3.25 µM) | < 0.25 | 64 to 128 (≈ 104 to 208 µM) | 4 (≈ 6.51 µM) | 1 (≈ 1.63 µM) | 4 to 8 (≈ 6.51 to 13 µM) | 87.3 | 69.8 | 2 (≈ 3.25 µM)
NC[C@H]1O[C@H](O[C@H]2[C@H](O)[C@@H](OCc3ccc4ccccc4c3)[C@H](N)C[C@@H]2N)[C@H](N)[C@@H](OCc2ccc3ccccc3c2)[C@@H]1O | 8 (≈ 13.3 µM) | 4 to 8 (≈ 6.64 to 13.3 µM) | 8 to 16 (≈ 13.3 to 26.5 µM) | 64 to 128 (≈ 106 to 212 µM) | 64 to 128 (≈ 106 to 212 µM) | > 128 | 2 to 4 (≈ 3.32 to 6.64 µM) | 4 to 8 (≈ 6.64 to 13.3 µM) | 128 (≈ 212 µM) | 32 (≈ 53.1 µM) | 64 to 128 (≈ 106 to 212 µM) | 128 (≈ 212 µM) | 86 | 75.9 | 32 to 64 (≈ 53.1 to 106 µM)
CCCCCCCCCO[C@@H]1[C@@H](N)[C@@H](OCC(O)CO)O[C@H](CN)[C@H]1OCCCCCCCCC (mixture of isomers) | 2 | 2 | 2 | 64 | 64 | 64 | 64 | 1 | 8 | 16 | 8 | 64 | 89.7 | 8.8 | 8
NC[C@H]1O[C@H](O[C@H]2[C@H](O)[C@@H](O)[C@H](N)C[C@@H]2N)[C@H](N)[C@@H](OCc2ccc3ccccc3c2)[C@@H]1OCc1ccc2ccccc2c1 | 2 to 4 (≈ 3.32 to 6.64 µM) | 2 to 4 (≈ 3.32 to 6.64 µM) | 4 to 8 (≈ 6.64 to 13.3 µM) | 16 (≈ 26.5 µM) | 128 (≈ 212 µM) | 128 (≈ 212 µM) | 2 to 4 (≈ 3.32 to 6.64 µM) | 4 (≈ 6.64 µM) | > 128 | 8 to 16 (≈ 13.3 to 26.5 µM) | 16 to 32 (≈ 26.5 to 53.1 µM) | > 128 | 79.1 |  | 16 to 32 (≈ 26.5 to 53.1 µM)
C=CCO[C@H]1O[C@H](CN)[C@@H](O)[C@H](O)[C@H]1N | > 128 | > 128 | > 128 | > 128 | > 128 | > 128 | > 128 | > 128 | > 128 | > 128 | > 128 | > 128 | 82.2 | 82.1 | > 128
CCCCCCCCCO[C@@H]1[C@@H](N)[C@@H](OC[C@H](O)CN)O[C@H](CN)[C@H]1OCCCCCCCCC | 2 (≈ 3.97 µM) | 2 (≈ 3.97 µM) | 2 (≈ 3.97 µM) | 8 (≈ 15.9 µM) | 8 (≈ 15.9 µM) | 8 (≈ 15.9 µM) | 8 (≈ 15.9 µM) | 2 (≈ 3.97 µM) | 8 (≈ 15.9 µM) | 4 (≈ 7.94 µM) | 4 (≈ 7.94 µM) | 8 to 16 (≈ 15.9 to 31.8 µM) | 88 | 14.4 | 4 (≈ 7.94 µM)
CCCCCCCCCO[C@@H]1[C@@H](N)[C@@H](OC[C@@H](O)CN)O[C@H](CN)[C@H]1OCCCCCCCCC | 2 (≈ 3.97 µM) | 1 (≈ 1.99 µM) | 2 (≈ 3.97 µM) | 4 to 8 (≈ 7.94 to 15.9 µM) | 8 (≈ 15.9 µM) | 8 (≈ 15.9 µM) | 4 to 8 (≈ 7.94 to 15.9 µM) | 2 (≈ 3.97 µM) | 4 (≈ 7.94 µM) | 4 (≈ 7.94 µM) | 4 to 8 (≈ 7.94 to 15.9 µM) | 8 (≈ 15.9 µM) | 85.1 | 7.2 | 4 (≈ 7.94 µM)
CCCCCCCCCO[C@@H]1[C@@H](N)[C@@H](OCC(O)CNCCCO)O[C@H](CN)[C@H]1OCCCCCCCCC (mixture of isomers) | 2 | 1 to 2 | 1 to 2 | 8 | 8 | 8 | 8 | 1 | 8 | 4 | 4 | 8 to 16 | 89.9 | 13.7 | 4 to 8
C=CCO[C@H]1O[C@H](CN)[C@@H](OCCCc2ccc3ccccc3c2)[C@H](OCCCc2ccc3ccccc3c2)[C@H]1N | 4 to 8 (≈ 7.21 to 14.4 µM) | 4 (≈ 7.21 µM) | 4 to 8 (≈ 7.21 to 14.4 µM) | 128 (≈ 231 µM) | > 128 | > 128 | 32 (≈ 57.7 µM) | 4 to 8 (≈ 7.21 to 14.4 µM) | 64 (≈ 115 µM) | 64 (≈ 115 µM) | 64 (≈ 115 µM) | 128 (≈ 231 µM) | 105 | 7 | 32 to 64 (≈ 57.7 to 115 µM)
C=CCO[C@H]1O[C@H](CN)[C@@H](OCCCCCCCCC)[C@H](OCCCCCCCCC)[C@H]1N | 4 (≈ 8.5 µM) | 4 (≈ 8.5 µM) | 4 (≈ 8.5 µM) | > 128 | > 128 | > 128 | > 128 | 4 to 8 (≈ 8.5 to 17 µM) | 32 (≈ 68 µM) | > 128 | > 128 | 128 (≈ 272 µM) | 91.4 | 6.6 | 32 to 64 (≈ 68 to 136 µM)
CCCCCCCCCO[C@@H]1[C@@H](N)[C@@H](OCC(O)CNCCN)O[C@H](CN)[C@H]1OCCCCCCCCC (mixture of isomers) | 2 | 2 | 2 | 8 | 4 to 8 | 4 to 8 | 8 | 2 | 16 to 32 | 4 to 8 | 4 to 8 | 8 to 16 | 87.5 | 53 | 8
GENTAMICIN | 0.25 to 0.5 |  | 1 | 1 | > 128 | 4 | < 0.25 | < 0.25 | 2 | 1 | 64 | 4 to 8 |  |  | 
NCC[C@H](O)C(=O)N[C@@H]1C[C@H](N)[C@@H](O[C@H]2O[C@H](CN)[C@@H](O)[C@H](O)[C@H]2O)[C@H](O)[C@H]1O[C@H]1O[C@H](CO)[C@@H](O)[C@H](N)[C@H]1O [AMIKACIN] | 4 (≈ 6.83 µM) | 2 (≈ 3.42 µM) | 8 to 16 (≈ 13.7 to 27.3 µM) | 2 to 4 (≈ 3.42 to 6.83 µM) | 8 (≈ 13.7 µM) | 8 (≈ 13.7 µM) | 1 (≈ 1.71 µM) | < 0.25 | 128 (≈ 219 µM) | 64 (≈ 109 µM) | 2 (≈ 3.42 µM) | 1 (≈ 1.71 µM) | 81.2 | 92 | 4 (≈ 6.83 µM)
NC[C@H]1O[C@H](O[C@H]2[C@H](O)[C@@H](O[C@H]3O[C@H](CO)[C@@H](O)[C@H](N)[C@H]3O)[C@H](N)C[C@@H]2N)[C@H](N)C[C@@H]1O [TOBRAMYCIN] | 0.25 (≈ 0.535 µM) | 0.5 (≈ 1.07 µM) | 64 (≈ 137 µM) | < 0.25 | 128 (≈ 274 µM) | 0.5 (≈ 1.07 µM) | < 0.25 | < 0.25 | 0.5 to 1 (≈ 1.07 to 2.14 µM) | 32 (≈ 68.4 µM) | 64 (≈ 137 µM) | 4 to 8 (≈ 8.56 to 17.1 µM) | 99.7 | 83.2 | 1 (≈ 2.14 µM)
